Reference: ChEMBL document CHEMBL3526002, “Tissue distribution and identification of radioactivity components at elimination phase after oral administration of [¹⁴C]CS-1036, an α-amylase inhibitor, to rats” (Drug Metab Dispos, 2013)

Columns and labels:
Design in all cases: dose 5 mg/kg, dosed compound name [14C]CS-1036, route oral
Settings in all cases: in vivo
Lung [1] = assay: Drug uptake in albino F344/DuCrlCrlj rat lung at 5 mg/kg, po after 8 hrs by liquid scintillation counting; format: ADME, organism-based
Cerebellum [2] = assay: Drug uptake in albino F344/DuCrlCrlj rat cerebellum assessed as ng equivalent of CS-1036 at 5 mg/kg, po after 1 hr by liquid scintillation counting; format: ADME, organism-based
Adrenal gland [3] = assay: Drug uptake in albino F344/DuCrlCrlj rat adrenal gland assessed as ng equivalent of CS-1036 at 5 mg/kg, po after 1 hr by liquid scintillation counting; format: ADME, organism-based
Cerebellum [4] = assay: Drug uptake in albino F344/DuCrlCrlj rat cerebellum assessed as ng equivalent of CS-1036 at 5 mg/kg, po after 72 hrs by liquid scintillation counting; format: ADME, organism-based
[5] = Drug uptake in albino F344/DuCrlCrlj rat fat assessed as ng equivalent of CS-1036 at 5 mg/kg, po after 336 hrs by liquid scintillation counting; format: ADME, organism-based, Adipose tissue
Outline: (§1)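 Male F344/DuCrlCrlj rats (bought at 7 weeks, acclimatized 5–6 days; 159–167 g; n = 3 per time point) received a single oral dose of [14C]CS-1036 at 5 mg/kg. White adipose tissue was collected after abdominal aortic bleeding at 1, 4, 8, 24, 72, 168 or 336 h. Samples were counted by LSC with external-standard efficiency correction. Results were converted to ng equivalents per g from specific activity and sample weight.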

Kidney = assay: Drug uptake in albino F344/DuCrlCrlj rat kidney assessed as ng equivalent of CS-1036 at 5 mg/kg, po after 4 hrs by liquid scintillation counting; format: ADME, organism-based
Cerebellum [6] = assay: Drug uptake in albino F344/DuCrlCrlj rat cerebellum at 5 mg/kg, po after 24 hrs by liquid scintillation counting; format: ADME, organism-based
Pancreas [7] = assay: Drug uptake in albino F344/DuCrlCrlj rat pancreas assessed as ng equivalent of CS-1036 at 5 mg/kg, po after 4 hrs by liquid scintillation counting; format: ADME, organism-based
Pancreas [8] = assay: Drug uptake in albino F344/DuCrlCrlj rat pancreas assessed as ng equivalent of CS-1036 at 5 mg/kg, po after 72 hrs by liquid scintillation counting; format: ADME, organism-based
Stomach = assay: Drug uptake in albino F344/DuCrlCrlj rat stomach assessed as ng equivalent of CS-1036 at 5 mg/kg, po after 72 hrs by liquid scintillation counting; format: ADME, organism-based
Pancreas [9] = assay: Drug uptake in albino F344/DuCrlCrlj rat pancreas at 5 mg/kg, po after 24 hrs by liquid scintillation counting; format: ADME, organism-based
Plasma = assay: Drug uptake in albino F344/DuCrlCrlj rat plasma assessed as ng equivalent of CS-1036 at 5 mg/kg, po after 168 hrs by liquid scintillation counting; format: ADME, organism-based
Adrenal gland [10] = assay: Drug uptake in albino F344/DuCrlCrlj rat adrenal gland assessed as ng equivalent of CS-1036 at 5 mg/kg, po after 168 hrs by liquid scintillation counting; format: ADME, organism-based
Blood [11] = assay: Drug uptake in albino F344/DuCrlCrlj rat blood at 5 mg/kg, po after 72 hrs by liquid scintillation counting; format: ADME, organism-based
Outline: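 Male rats (159–167 g; n = 3) received a single oral dose of [14C]CS-1036 at 5 mg/kg. Blood was drawn from the abdominal aorta at 1, 4, 8, 24, 72, 168 and 336 h. Radioactivity was counted by LSC with external-standard efficiency correction. Results are expressed as ng equivalent/ml from the specific activity and sample volume; mean + S.D.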

Large intestine = assay: Drug uptake in albino F344/DuCrlCrlj rat large intestine at 5 mg/kg, po after 72 hrs by liquid scintillation counting; format: ADME, organism-based
Cerebellum [12] = assay: Drug uptake in albino F344/DuCrlCrlj rat cerebellum assessed as ng equivalent of CS-1036 at 5 mg/kg, po after 8 hrs by liquid scintillation counting; format: ADME, organism-based
[13] = Drug uptake in albino F344/DuCrlCrlj rat fat assessed as ng equivalent of CS-1036 at 5 mg/kg, po after 8 hrs by liquid scintillation counting; format: ADME, organism-based, Adipose tissue; outline: as §1
[14] = Drug uptake in albino F344/DuCrlCrlj rat bone marrow assessed as ng equivalent of CS-1036 at 5 mg/kg, po after 168 hrs by liquid scintillation counting; format: ADME, organism-based
Blood [15] = assay: Drug uptake in albino F344/DuCrlCrlj rat blood assessed as ng equivalent of CS-1036 at 5 mg/kg, po after 336 hrs by liquid scintillation counting; format: ADME, organism-based
Outline: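 Male F344/DuCrlCrlj rats (159–167 g; n = 3 per time point) received a single oral dose of [14C]CS-1036 at 5 mg/kg. Blood was taken from the abdominal aorta at 1, 4, 8, 24, 72, 168 and 336 h. Radioactivity was counted by LSC with external-standard efficiency correction. Results were converted to ng equivalent of CS-1036/ml using specific activity and sample volume, and reported as mean + S.D.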

[16] = Drug uptake in albino F344/DuCrlCrlj rat eyeball at 5 mg/kg, po after 1 hr by liquid scintillation counting; format: ADME, organism-based
[17] = Drug uptake in albino F344/DuCrlCrlj rat trachea at 5 mg/kg, po after 1 hr by liquid scintillation counting; format: ADME, organism-based
Lung [18] = assay: Drug uptake in albino F344/DuCrlCrlj rat lung at 5 mg/kg, po after 1 hr by liquid scintillation counting; format: ADME, organism-based
Adrenal gland [19] = assay: Drug uptake in albino F344/DuCrlCrlj rat adrenal gland at 5 mg/kg, po after 1 hr by liquid scintillation counting; format: ADME, organism-based
Small intestine = assay: Drug uptake in albino F344/DuCrlCrlj rat small intestine assessed as ng equivalent of CS-1036 at 5 mg/kg, po after 8 hrs by liquid scintillation counting; format: ADME, organism-based
Cerebellum [20] = assay: Drug uptake in albino F344/DuCrlCrlj rat cerebellum assessed as ng equivalent of CS-1036 at 5 mg/kg, po after 24 hrs by liquid scintillation counting; format: ADME, organism-based
[21] = Drug uptake in albino F344/DuCrlCrlj rat eyeball at 5 mg/kg, po after 168 hrs by liquid scintillation counting; format: ADME, organism-based
[22] = Drug uptake in albino F344/DuCrlCrlj rat skeletal muscle at 5 mg/kg, po after 336 hrs by liquid scintillation counting; format: ADME, organism-based, Muscle tissue
Zone of skin = assay: Drug uptake in albino F344/DuCrlCrlj rat skin at 5 mg/kg, po after 336 hrs by liquid scintillation counting; format: ADME, organism-based
[23] = Drug uptake in albino F344/DuCrlCrlj rat bone marrow at 5 mg/kg, po after 336 hrs by liquid scintillation counting; format: ADME, organism-based
Aorta = assay: Drug uptake in albino F344/DuCrlCrlj rat aorta at 5 mg/kg, po after 336 hrs by liquid scintillation counting; format: ADME, organism-based
Thymus = assay: Drug uptake in albino F344/DuCrlCrlj rat thymus assessed as ng equivalent of CS-1036 at 5 mg/kg, po after 24 hrs by liquid scintillation counting; format: ADME, organism-based
Lung [24] = assay: Drug uptake in albino F344/DuCrlCrlj rat lung assessed as ng equivalent of CS-1036 at 5 mg/kg, po after 24 hrs by liquid scintillation counting; format: ADME, organism-based
[25] = Drug uptake in albino F344/DuCrlCrlj rat brown fat assessed as ng equivalent of CS-1036 at 5 mg/kg, po after 24 hrs by liquid scintillation counting; format: ADME, organism-based, Brown adipose tissue

C[C@H]1O[C@@H](O[C@H]2[C@H](O)[C@@H](O)[C@@H](O[14C@H]3[14C@H](O)[14CH2]N[14C@@H]3[14CH2]O)O[C@@H]2CO)[C@H](O)[C@@H](O)[C@@H]1O
Radiolabel recovery (Lung [1]): 64.8 ngequiv/g | Radiolabel recovery (Cerebellum [2]): 0.79 ngequiv/g | Radiolabel recovery (Adrenal gland [3]): 3.3 ngequiv/g | Radiolabel recovery (Cerebellum [4]): 6.4 ngequiv/g | Radiolabel recovery [5]: 63 ngequiv/g | Radiolabel recovery (Kidney): 173 ngequiv/g | Radiolabel recovery (Cerebellum [6]): 21.1 ngequiv/g | Radiolabel recovery (Pancreas [7]): 52 ngequiv/g | Radiolabel recovery (Pancreas [8]): 82 ngequiv/g | Radiolabel recovery (Stomach): 21.8 ngequiv/g | Radiolabel recovery (Pancreas [9]): 310 ngequiv/g | Radiolabel recovery (Plasma): 1.65 ngequiv/ml | Radiolabel recovery (Adrenal gland [10]): 93 ngequiv/g | Radiolabel recovery (Blood [11]): 16.1 ngequiv/ml | Radiolabel recovery (Large intestine): 65.1 ngequiv/g | Radiolabel recovery (Cerebellum [12]): 1.18 ngequiv/g | Radiolabel recovery [13]: 4.6 ngequiv/g | Radiolabel recovery [14]: 23 ngequiv/g | Radiolabel recovery (Blood [15]): 0.2 ngequiv/ml | Radiolabel recovery [16]: 17.7 ngequiv/g | Radiolabel recovery [17]: 41.1 ngequiv/g | Radiolabel recovery (Lung [18]): 47.1 ngequiv/g | Radiolabel recovery (Adrenal gland [19]): 32.2 ngequiv/g | Radiolabel recovery (Small intestine): 36 ngequiv/g | Radiolabel recovery (Cerebellum [20]): 2.3 ngequiv/g | Radiolabel recovery [21]: 4.54 ngequiv/g | Radiolabel recovery [22]: 7.04 ngequiv/g | Radiolabel recovery (Zone of skin): 24.9 ngequiv/g | Radiolabel recovery [23]: 26.2 ngequiv/g | Radiolabel recovery (Aorta): 11 ngequiv/g | Radiolabel recovery (Thymus): 5.8 ngequiv/g | Radiolabel recovery (Lung [24]): 12.8 ngequiv/g | Radiolabel recovery [25]: 63 ngequiv/g
